# Laboratory results reported in ChEMBL document CHEMBL5338759, “N-Phenyl-1-(phenylsulfonyl)-1H-1,2,4-triazol-3-amine as a New Class of HIV-1 Non-nucleoside Reverse Transcriptase Inhibitor” (J Med Chem, 2023).
# pEC50, pIC50: −log10 of the molar value. Activity calls are given as the source filed them. No cut-off for these calls is given here.
# How the values were obtained:
# [1] = tested on: Human immunodeficiency virus 1; test: Antiviral activity against wild type HIV1 IIIB infected in human TZM-bl cells; assay type: functional, organism-based; conditions: Human immunodeficiency virus 1, IIIB
# Summary of the method: (§1)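 TZM-bl cells (2x10⁵/mL) infected with HIV-1 IIIB grown in H9 cells, with 15 µg/mL DEAE-dextran; serial dilutions from 10 mM DMSO stocks, DMSO held constant (0.005% or 0.05%); 37°C, 5% CO₂, 48 hr; cells lysed, luciferase RLU read.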
# [2] = tested on: Human immunodeficiency virus 1; test: Antiviral activity against HIV1 harboring A17 mutant infected in human TZM-bl cells; assay type: functional, organism-based; conditions: for pEC50 / pIC50: Human immunodeficiency virus 1, TZM-bl
# Summary of the method: (§2)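 TZM-bl cells (2x10⁵/mL) were infected with mutant virus in the presence of 15 µg/mL DEAE-dextran. A17 (IIIB variant) was grown in H9 cells; the other mutants were NL4-3-based plasmids transfected into 293T cells, then expanded in H9 cells. Compounds were tested at 0.05–500 nM (DMSO constant within an assay) for 48 hr at 37°C. Read-out was luciferase RLU from lysed cells, with at least 6 replicates over multiple days.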
# [3] = tested on: TZM; test: Cytotoxicity against human TZM-bl cells assessed as reduction in cell viability by MTS assay; assay type: functional
# [4] = Selectivity index, ratio of CC50 for cytotoxicity against human TZM-bl cells assessed as reduction in cell viability by MTS assay to EC50 for antiviral activity against HIV1 harboring A17 mutant infected in human TZM-bl cells; assay type: toxicity, cell-based; conditions: read-out: Ratio CC50/EC50
# [5] = Selectivity index, ratio of CC50 for cytotoxicity against human TZM-bl cells assessed as reduction in cell viability by MTS assay to EC50 for antiviral activity against wild type HIV1 IIIB infected in human TZM-bl cells; assay type: toxicity, cell-based; conditions: read-out: Ratio CC50/EC50
# [6] = Neurotoxicity in mouse primary neurons assessed as loss of MAP-2 intensity incubated for 48 hrs by imaging analysis; assay type: toxicity, cell-based; conditions: neuron
# Summary of the method: (§3)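 Primary E16 CD1 mouse cortex/hippocampus cultures (>95% neurons) treated at 20 days in vitro with 10X dilutions made in artificial CSF, final 0.1–10,000 nM, for 48 hr; fixed in methanol:acetic acid (97:3), stained for MAP-2; relative MAP-2 intensity and area quantified by image analysis, […] (±SD) fitted from dose response.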
# [7] = Safety index, ratio of TC10 for neurotoxicity in mouse primary neurons assessed as loss of MAP-2 intensity to EC50 for antiviral activity against wild type HIV1 IIIB infected in human TZM-bl cells; assay type: toxicity, cell-based; conditions: mouse primary neurons, TZM-bl cells
# Summary of the method: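 Primary neuronal cultures from cortex/hippocampus of E16 CD1 mouse embryos (>95% neurons). Cells were then methanol:acetic acid-fixed and MAP-2 stained, and intensity was image-quantified. S-index = TC10/(100×EC50 vs HIV-1 IIIB in TZM-bl).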
# [8] = Neurotoxicity in mouse primary neurons assessed as loss of MAP-2 intensity at 0.0001 to 10 uM incubated for 48 hrs by semi-quantitative analysis; conditions: neuron
# [9] = tested on: Human immunodeficiency virus; test: Antiviral activity against wild type HIV IIIB infected in human TZM-bl cells; assay type: functional, organism-based; conditions: Human immunodeficiency virus 1, IIIB; summary of the method: as §1
# [10] = target: Human immunodeficiency virus type 1 reverse transcriptase (Human immunodeficiency virus 1, UniProt Q72547); test: Inhibition of HIV1 Reverse transcriptase incubated for 30 mins by fluorescence based analysis
# [11] = Neurotoxicity in mouse primary neurons assessed as loss of MAP-2 area incubated for 48 hrs by imaging analysis; assay type: toxicity, cell-based; conditions: neuron; summary of the method: as §3
# [12] = tested on: Neuron; test: Induction of calcium accumulation at acute phase in primary mouse neuron at 1 uM; assay type: functional, cell-based
# Summary of the method: (§4)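 Primary E16 CD1 mouse cortex/hippocampus neurons on coverslips, 14–18 days in vitro, loaded 30 min with 2 µM Fluo-4 AM in aCSF; three baseline images, then compound or vehicle in aCSF added at 1 µM final. Baseline fluorescence subtracted; changes averaged over all cells from at least triplicate runs, acute and delayed phases.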
# [13] = tested on: Neuron; test: Induction of calcium accumulation at delayed phase in primary mouse neuron at 1 uM; assay type: functional, cell-based; summary of the method: as §4
# [14] = tested on: Human immunodeficiency virus 1; test: Antiviral activity against HIV1 harboring L100I/K103N double mutant infected in human TZM-bl cells; assay type: functional, organism-based; conditions: Human immunodeficiency virus 1, TZM-bl
# [15] = tested on: Human immunodeficiency virus 1; test: Antiviral activity against HIV1 harboring K103N mutant infected in human TZM-bl cells; assay type: functional, organism-based; conditions: Human immunodeficiency virus 1, TZM-bl; summary of the method: as §2
# [16] = tested on: TZM; test: Cytotoxicity against human TZM-bl cells assessed as reduction in viability incubated for 48 hrs by CellTiter-Blue cell viability assay
# [17] = tested on: Human immunodeficiency virus 1; test: Antiviral activity against HIV1 harboring Y181C mutant infected in human TZM-bl cells; assay type: functional, organism-based; conditions: Human immunodeficiency virus 1, TZM-bl; summary of the method: as §2
# [18] = Selectivity ratio of IC50 for antiviral activity against wild type HIV1 IIIB infected in human TZM-bl cells to IC50 for antiviral activity against HIV1 harboring L100I/K103N double mutant infected in human TZM-bl cells; assay type: toxicity, cell-based; conditions: human immunodeficiency virus 1
# Summary of the method: (§5)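 TZM-bl cells (2x10⁵/mL) with 15 µg/mL DEAE-dextran were infected with HIV-1 IIIB, A17 (K103N/Y181C) IIIB variant, or NL4-3-based NNRTI-resistant mutants. Compound was present at 0.05–500 nM (DMSO held constant, 0.005% or 0.05%) for 48 hr at 37°C, 5% CO₂.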
# [19] = Selectivity ratio of IC50 for antiviral activity against wild type HIV1 IIIB infected in human TZM-bl cells to IC50 for antiviral activity against HIV1 harboring A17 mutant infected in human TZM-bl cells; assay type: toxicity, cell-based; conditions: human immunodeficiency virus 1; summary of the method: as §5
# [20] = Selectivity ratio of IC50 for antiviral activity against wild type HIV1 IIIB infected in human TZM-bl cells to IC50 for antiviral activity against HIV1 harboring K103N mutant infected in human TZM-bl cells; assay type: toxicity, cell-based; conditions: human immunodeficiency virus 1; summary of the method: as §5
# [21] = Selectivity ratio of IC50 for antiviral activity against wild type HIV1 IIIB infected in human TZM-bl cells to IC50 for antiviral activity against HIV1 harboring Y181C mutant infected in human TZM-bl cells; assay type: toxicity, cell-based; conditions: human immunodeficiency virus 1; summary of the method: as §5
compound,measurement,setting,value
Cc1cc(C)c(S(=O)(=O)n2nc(Nc3ccc(Cl)cc3)nc2N)c(C)c1,pEC50,[1],7.49
CN(C)c1cccc2c(S(=O)(=O)n3nc(Nc4ccc(Cl)cc4)nc3N)cccc12,pEC50,[1],7.97
same,pEC50,[2],< 6.00
N#Cc1ccc2c(S(=O)(=O)n3nc(Nc4ccc(C#N)c(Cl)c4)nc3N)cccc2c1,pEC50,[1],9.38
same,CC50,[3],6000 nM
same,selectivity ratio,[4],240
same,pEC50,[2],7.40
same,selectivity ratio,[5],17000
Cc1nc(C)c(S(=O)(=O)n2nc(Nc3ccc(C#N)c(Cl)c3)nc2N)s1,pEC50,[1],9.06
same,pEC50,[2],6.51
N#C/C=C/c1ccc2c(S(=O)(=O)n3nc(Nc4ccc(CC#N)cc4)nc3N)cccc2c1,pEC50,[1],9.66
same,CC50,[3],910 nM
same,pEC50,[2],7.61
same,selectivity ratio,[5],4100
Cn1cnc(S(=O)(=O)n2nc(N)nc2Nc2ccc(Cl)cc2)c1,pEC50,[1],> 7.00
same,Activity,[2],inactive
Nc1nc(Nc2ccc(Cl)cc2)nn1S(=O)(=O)c1ccc2ccccc2c1,TC10,[6],6100 nM
same,selectivity ratio,[7],6.5
same,Activity,[8],Non-Toxic
same,Activity,[3],inactive
same,pIC50,[9],8.03
same,pIC50,[10],6.55
N#CCc1ccc2c(S(=O)(=O)n3nc(Nc4ccc(C#N)c(Cl)c4)nc3N)cccc2c1,pEC50,[1],9.22
same,pEC50,[2],6.82
O=C1Nc2ccc(Cl)cc2[C@@](C#CC2CC2)(C(F)(F)F)O1 [EFAVIRENZ],TC10,[11],70 nM
same,Activity,[12],inactive
same,pEC50,[1],9.17
same,Activity,[8],Non-Toxic
same,CC50,[3],> 5000 nM
same,pEC50,[2],7.74
same,pIC50,[9],9.18
same,Activity,[13],Active
Nc1nc(Nc2ccc(Cl)cc2)n(S(=O)(=O)c2ccc(Cl)s2)n1,pEC50,[1],> 7.00
same,Activity,[2],inactive
Nc1nc(Nc2ccc(Cl)cc2)n(S(=O)(=O)c2cnn(-c3ccc(C(F)(F)F)cn3)c2)n1,pEC50,[1],> 7.00
same,Activity,[2],inactive
CC(=O)Nc1nc(C)c(S(=O)(=O)n2nc(Nc3cc(Cl)c(Cl)cc3Cl)nc2N)s1,pEC50,[1],< 6.00
same,pEC50,[2],< 6.00
N#Cc1ccc(Nc2nc(N)n(S(=O)(=O)c3c(Cl)nc4sccn34)n2)cc1,pEC50,[1],8.75
same,pEC50,[2],6.15
Cc1cc(/C=C/C#N)cc(C)c1Nc1ccnc(Nc2ccc(C#N)cc2)n1 [RILPIVIRINE],TC10,[11],600 nM
same,pIC50,[14],7.85
same,Activity,[12],inactive
same,TC10,[6],930 nM
same,pIC50,[1],9.48
same,pIC50,[15],8.89
same,Activity,[8],Non-Toxic
same,CC50,[16],> 5000 nM
same,CC50,[3],> 5000 nM
same,pIC50,[17],8.89
same,pIC50,[2],9.10
same,pIC50,[9],9.46
same,pIC50,[10],6.80
N#Cc1ccc2c(S(=O)(=O)n3nc(Nc4ccc(C#N)c(C#N)c4)nc3N)cccc2c1,pIC50,[14],5.98
same,Ratio IC50,[18],3500
same,TC10,[6],4500 nM
same,pEC50,[1],9.68
same,selectivity ratio,[7],140
same,Ratio IC50,[19],41
same,Ratio IC50,[20],8.9
same,pIC50,[15],8.23
same,Activity,[8],Non-Toxic
same,CC50,[16],27000 nM
same,CC50,[3],28000 nM
same,pIC50,[17],8.43
same,selectivity ratio,[4],570
same,pIC50,[2],8.89
same,pIC50,[9],9.49
same,pIC50,[10],6.46
same,Ratio IC50,[21],140
same,selectivity ratio,[5],130000
N#Cc1ccc(Nc2nc(N)n(S(=O)(=O)c3cccc4cc(C#N)ccc34)n2)cc1,TC10,[11],50 nM
same,pIC50,[14],5.82
same,Ratio IC50,[18],6700
same,TC10,[6],170 nM
same,pIC50,[1],9.64
same,selectivity ratio,[7],5.4
same,Ratio IC50,[19],240
same,Ratio IC50,[20],39
same,pIC50,[15],8.06
same,Activity,[8],Non-Toxic
same,CC50,[16],7800 nM
same,CC50,[3],7800 nM
same,pIC50,[17],7.74
same,selectivity ratio,[4],160
same,pIC50,[2],7.26
same,pIC50,[9],9.49
same,pIC50,[10],6.15
same,Ratio IC50,[21],80
same,selectivity ratio,[5],22000
